The values that follow come from ChEMBL document CHEMBL1129690, “Design, synthesis, and structure-activity relationship studies of novel 1-[(1-acyl-4-piperidyl)methyl]-1H-2- methylimidazo[4,5-c]pyridine derivatives as potent, orally active platelet-activating factor antagonists” (J Med Chem, 1996).

For assay [1], the system named is Mus musculus. The assay can be described thus: Dosage required to inhibit PAF-induced mortality in mice by 50% through oral administration. It counts as functional. Particulars: read-out: ID50 (the source's name). Put shortly:
(§1)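 Male Swiss mice, 22-26 g, groups of 10. Test article given iv (10 mL/kg, saline vehicle) 5 min before, or po (20 mL/kg, 1% Tween 80) 60 min before, tail-vein C-18-PAF 100 µg/kg plus propranolol 1 mg/kg. Mortality scored 2 h after PAF; % inhibition vs vehicle controls. ID50 by linear regression, ≥4 points.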

Assay [2] deals with Mus musculus. The assay can be described thus: Compound after an intravenous dose of 0.01 mg/Kg was tested for the inhibition of PAF-induced mortality in mice. It counts as functional. Put shortly: as §1
The species named for the next assay is Oryctolagus cuniculus. Briefly: Concentration required to inhibit PAF-induced maximum platelet aggregation in rabbit platelet-rich plasma. It counts as functional. Put shortly: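 PRP prepared by centrifugation at 250g, 10 min, 4 °C, and diluted with platelet-poor plasma (3000g, 10 min) to 3.5 × 10⁵ platelets/mm³. Aggregation triggered by C-18-PAF at 1.5 × 10^-8 M and read on a dual-channel aggregometer. IC50 from linear regression of at least four points, each the mean of one to three independent experiments.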

In a further assay the test system is Rattus norvegicus. The assay can be described thus: Dose required to reduce the lowering of the arterial blood pressure caused by PAF by 50% after intravenous administration in rats. It counts as functional. Particulars: read-out: ID50 (the source's name). Put shortly: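 Rats with both femoral veins catheterized, one for test compound and one for PAF (0.5 µg/kg). Compound given iv in saline (1 mL/kg) 3 min before PAF. Blood pressure monitored; % inhibition of hypotension calculated versus controls. ID50 from linear regression of at least four doses, each the mean of two or more independent experiments.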

The subject of assay [3] is Canis familiaris. Briefly: Inhibition of PAF-induced platelet aggregation in whole blood obtained after 4 hr from dog injected with an intravenous dose of 1 mg/Kg of compound. It counts as functional, Canis lupus familiaris. Put shortly: (§2)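 Male Beagle dogs (8-12 kg) dosed once at 1 mg/kg iv. Venous blood drawn before dosing and at 4 and 6 h, anticoagulated with 3.8% citrate (1:9) and diluted 1:1 in saline.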

The subject of assay [4] is Canis familiaris. The assay can be described thus: Inhibition of PAF-induced platelet aggregation in whole blood obtained after 6 hr from dog injected with an intravenous dose of 1 mg/Kg of compound. It counts as functional, Canis lupus familiaris. Summed up:
as §2

Assay [5] relates to Mus musculus. The assay can be described thus: Percentage of inhibition by the compound against PAF-induced mortality in mice 7 hr after intravenous administration of 1 mg/Kg. It counts as functional. Summed up: (§3)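 Male Swiss mice given single 1 mg/kg iv dose at time 0. C-18-PAF 100 µg/kg plus propranolol 1 mg/kg injected by lateral tail vein at later times (10-40 mice/time). Deaths scored 2 h after PAF. Percentage inhibition of mortality vs vehicle (saline) controls recorded at each time.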

In assay [6] the test system is Mus musculus. The assay can be described thus: Dosage required to inhibit PAF-induced mortality in mice by 50% through intravenous route. It counts as functional. Particulars: read-out: ID50 (the source's name). Summed up: as §1
The subject of assay [7] is Mus musculus. The assay can be described thus: Percentage of inhibition by the compound against PAF-induced mortality in mice 5 hr after intravenous administration of 1 mg/Kg. It counts as functional. Put shortly:
as §3

In assay [8] the test system is Mus musculus. The assay can be described thus: Percentage of inhibition by the compound against PAF-induced mortality in mice 3 hr after intravenous administration of 1 mg/Kg. It counts as functional. Put shortly:
as §3

Assay [9] deals with Mus musculus. Briefly: Compound after an intravenous dose of 0.03 mg/Kg was tested for the inhibition of PAF-induced mortality in mice. It counts as functional. Summed up:
as §1

In the case of `Cc1nc2cnccc2n1CC1CCN(S(=O)(=O)CC(C)(C)c2ccccc2)CC1`, the ED50 with Mus musculus [1] was over 1 mg/kg; in the assay with Rattus norvegicus, 0.087 mg/kg. The inhibition in vivo at 0.01 mg/kg with Mus musculus [2] was 50%. This compound had an IC50 in the assay listed under Oryctolagus cuniculus of 6.2 nM.
As for `Cc1nnc2n1-c1sc(CCC(=O)N3CCOCC3)cc1C(c1ccccc1Cl)=NC2` [APAFANT], the Inhibition in the assay on Canis familiaris [3] is 100%; in the assay with Canis familiaris [4], 55%. Further, the inhibition in vivo at 1 mg/kg in the assay with Mus musculus [5] amounted to 31%; in the assay on Mus musculus [7], 27%; in the assay on Mus musculus [8], 55%. For the same compound, the ED50 was found to be 0.084 mg/kg in the assay on Mus musculus [6], 1.24 mg/kg with Mus musculus [1] and 0.17 mg/kg in the assay on Rattus norvegicus. This compound also came in with an IC50 in the assay filed under Oryctolagus cuniculus of 91 nM.
`CC/C(=C\C(=O)N1CCC(Cn2c(C)nc3cnccc32)CC1)c1ccccc1`: the figures for the ED50 in the assay on Mus musculus [1] and with Rattus norvegicus were over 1 mg/kg and 0.0054 mg/kg, respectively. The compound further returned an inhibition in vivo at 0.03 mg/kg in the assay with Mus musculus [9] of 50%. Besides, half-maximal inhibition in the assay filed under Oryctolagus cuniculus (IC50) was put at 13 nM.
For `CCOC(=O)[C@@H](NC(=O)N1CCC(Cn2c(C)nc3cnccc32)CC1)c1ccccc1`, the ED50 in the assay on Mus musculus [1] is over 1 mg/kg; in the assay on Rattus norvegicus, 0.061 mg/kg. The compound further had an inhibition in vivo at 0.01 mg/kg in the assay with Mus musculus [2] of 50%. Inhibition in the assay filed under Oryctolagus cuniculus was half-maximal at 16 nM (IC50).
On to `CCOC(=O)C(CC(=O)N1CCC(Cn2c(C)nc3cnccc32)CC1)c1ccccc1` (stereo not drawn), for which the inhibition in vivo at 0.03 mg/kg in the assay with Mus musculus [9] is 45%. Also, the IC50 in the assay filed under Oryctolagus cuniculus turned out to be 12 nM. In addition, the ED50 in the assay with Rattus norvegicus turned out to be 0.17 mg/kg.
Consider `Cc1nc2cnccc2n1CC1CCN(C(=O)N[C@@H](C)c2ccccc2)CC1`, for which the ED50 is over 1 mg/kg in the assay on Mus musculus [1] and 0.21 mg/kg in the assay on Rattus norvegicus. This compound returned an inhibition in vivo at 0.03 mg/kg in the assay with Mus musculus [9] of 45%. In the assay filed under Oryctolagus cuniculus, this compound showed an IC50 of 41 nM.

Broadly, the inhibition in vivo is the drop in the measured response relative to a control, in per cent. As usually defined, the IC50 is the point on the concentration scale where inhibition reaches its midpoint. Lower therefore signals inhibition by little substance. What is called Inhibition is the relative decrease from the control value, in per cent. A high value points to strong suppression.
